Results reported in ChEMBL document CHEMBL1124042, “Synthesis and potential antipsychotic activity of 1H-imidazo[1,2-c]pyrazolo[3,4-e]pyrimidines” (J Med Chem, 1988).

Assays:
[1] = target: D(2) dopamine receptor (Rattus norvegicus, UniProt P61169); assay: Displacement of [3H]haloperidol from Dopamine receptor D2 in rat brain; format: tissue-based
[2] = target: T1, Adrenergic receptor alpha-2 (Rattus norvegicus, UniProt P22086+P19328+P22909); assay: Displacement of [3H]clonidine from alpha-2 adrenergic receptor in rat brain; format: tissue-based
T1 sequence (P22086 whole entry): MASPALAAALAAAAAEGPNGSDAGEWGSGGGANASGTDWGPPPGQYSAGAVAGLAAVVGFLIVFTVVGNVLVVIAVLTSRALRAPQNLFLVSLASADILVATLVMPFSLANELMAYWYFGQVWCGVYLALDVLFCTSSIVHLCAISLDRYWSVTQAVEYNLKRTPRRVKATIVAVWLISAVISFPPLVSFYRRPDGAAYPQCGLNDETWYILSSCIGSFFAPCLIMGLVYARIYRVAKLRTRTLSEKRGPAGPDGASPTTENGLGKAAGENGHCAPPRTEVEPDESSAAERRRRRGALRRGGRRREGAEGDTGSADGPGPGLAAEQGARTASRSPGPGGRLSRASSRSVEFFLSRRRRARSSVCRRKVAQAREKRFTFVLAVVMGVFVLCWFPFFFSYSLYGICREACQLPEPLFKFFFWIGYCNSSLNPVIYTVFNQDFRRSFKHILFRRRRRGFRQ
T1 sequence (P19328 whole entry): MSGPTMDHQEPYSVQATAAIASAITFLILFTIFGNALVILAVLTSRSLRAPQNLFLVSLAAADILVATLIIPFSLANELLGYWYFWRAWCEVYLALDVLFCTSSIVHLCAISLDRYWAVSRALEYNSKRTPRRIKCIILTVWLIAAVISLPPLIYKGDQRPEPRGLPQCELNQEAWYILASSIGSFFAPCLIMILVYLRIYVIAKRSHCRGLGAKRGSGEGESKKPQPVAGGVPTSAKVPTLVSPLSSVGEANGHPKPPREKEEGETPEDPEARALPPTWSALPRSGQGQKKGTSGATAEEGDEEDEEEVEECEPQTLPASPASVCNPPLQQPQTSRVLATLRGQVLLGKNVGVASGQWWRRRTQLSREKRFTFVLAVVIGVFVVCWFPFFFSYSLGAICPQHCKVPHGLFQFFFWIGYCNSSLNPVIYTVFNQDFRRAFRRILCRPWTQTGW
T1 sequence (P22909 whole entry): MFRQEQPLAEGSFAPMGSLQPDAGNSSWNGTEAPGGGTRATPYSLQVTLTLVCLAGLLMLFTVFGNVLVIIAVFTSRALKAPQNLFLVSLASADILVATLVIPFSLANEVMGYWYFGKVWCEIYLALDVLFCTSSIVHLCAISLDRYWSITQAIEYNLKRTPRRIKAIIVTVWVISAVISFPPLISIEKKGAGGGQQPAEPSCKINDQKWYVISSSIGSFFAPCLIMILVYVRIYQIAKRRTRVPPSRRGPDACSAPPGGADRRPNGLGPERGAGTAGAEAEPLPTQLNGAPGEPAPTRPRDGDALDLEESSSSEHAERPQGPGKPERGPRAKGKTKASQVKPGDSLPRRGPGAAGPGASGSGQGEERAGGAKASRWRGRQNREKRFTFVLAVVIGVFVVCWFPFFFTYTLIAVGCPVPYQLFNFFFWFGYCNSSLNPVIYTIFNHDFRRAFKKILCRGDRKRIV
In short: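 Rat brain radioligand displacement binding. IC50 values (μM) were derived by nonlinear regression from four or five concentrations of compound.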

[3] = system: Rattus norvegicus; assay: Inhibition of self-stimulation in rats after the compound administered through perorally; format: functional; conditions: po
In short: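 Suppression of high base line self-stimulation in rats after oral dosing. Read-out is ED50 in mg/kg.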

Chain of D(2) dopamine receptor (P61169 whole entry): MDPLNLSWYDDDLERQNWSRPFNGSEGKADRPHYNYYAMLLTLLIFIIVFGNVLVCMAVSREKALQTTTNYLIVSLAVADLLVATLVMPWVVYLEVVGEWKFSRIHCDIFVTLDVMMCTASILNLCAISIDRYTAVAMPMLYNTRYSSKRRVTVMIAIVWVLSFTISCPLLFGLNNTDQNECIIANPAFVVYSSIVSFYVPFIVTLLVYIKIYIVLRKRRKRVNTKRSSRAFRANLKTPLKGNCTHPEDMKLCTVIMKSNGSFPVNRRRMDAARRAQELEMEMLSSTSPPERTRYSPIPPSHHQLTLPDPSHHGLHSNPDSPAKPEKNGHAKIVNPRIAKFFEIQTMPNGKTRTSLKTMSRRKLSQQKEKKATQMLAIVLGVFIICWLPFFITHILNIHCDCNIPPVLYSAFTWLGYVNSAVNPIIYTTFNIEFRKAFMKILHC

## CCC1CN2C(C)=Nc3c(C)nn(C)c3C2=N1 (stereo not drawn)
[1]
  IC50: > 10 µM
[2]
  IC50: > 10 µM
[3]
  ED50: 10.8 mg/kg
